Key:
Blood [1] = assay: Biodistribution in ICR mouse blood at 370 kBq, iv after 60 mins by gamma-counting analysis in presence of haloperidol relative to control; assay type: ADME, organism-based; conditions: in vivo, 1 h
Procedure, shortened: (§1)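 Male ICR mice (n = 5) got saline or haloperidol (0.1 mL, 1.0 mg/kg) via tail vein 5 min before 370 kBq tracer iv. Tissues were taken 60 min later and γ-counted as %ID/g (intestine as %ID/organ). Control and blocked groups were compared by two-tailed independent Student's t test, p ≤ 0.05.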

Bone [2] = assay: Biodistribution in ICR mouse bone at 370 kBq, iv after 120 mins by gamma-counting analysis; assay type: ADME, organism-based, Bone element; conditions: in vivo, 2 h
Procedure, shortened: (§2)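 Male ICR mice (n = 5 per group) got 370 kBq tracer in 0.1 mL saline by iv injection. They were decapitated at 2, 30, 60 or 120 min, and organs were weighed and γ-counted. %ID/g was found against diluted aliquots of the injected dose, decay-corrected, and given as mean ± SD.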

Muscle tissue [3] = assay: Biodistribution in ICR mouse muscle at 370 kBq, iv after 120 mins by gamma-counting analysis; assay type: ADME, organism-based; conditions: in vivo, 2 h
Procedure, shortened: (§3)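 Male ICR mice, n = 5 per time point, given the radiotracer in saline (370 kBq, 0.1 mL) by intravenous injection. Killed by decapitation at 2, 30, 60 or 120 min. Organs were excised, weighed and gamma-counted with decay correction. Uptake is expressed as % injected dose per gram of wet tissue against diluted standards of the injected material; stomach and intestine are expressed as % injected dose per organ. Mean ± SD.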

Stomach [4] = assay: Biodistribution in ICR mouse stomach assessed per organ at 370 kBq, iv after 120 mins by gamma-counting analysis; assay type: ADME, organism-based; conditions: in vivo, 2 h; procedure, shortened: as §3
Spleen [5] = assay: Biodistribution in ICR mouse spleen at 370 kBq, iv after 120 mins by gamma-counting analysis; assay type: ADME, organism-based; conditions: in vivo, 2 h; procedure, shortened: as §3
Heart [6] = assay: Biodistribution in ICR mouse heart at 370 kBq, iv after 120 mins by gamma-counting analysis; assay type: ADME, organism-based; conditions: in vivo, 2 h; procedure, shortened: as §2
Blood [7] = assay: Biodistribution in ICR mouse blood at 370 kBq, iv after 120 mins by gamma-counting analysis; assay type: ADME, organism-based; conditions: in vivo, 2 h; procedure, shortened: as §2
Bone [8] = assay: Biodistribution in ICR mouse bone at 370 kBq, iv after 60 mins by gamma-counting analysis; assay type: ADME, organism-based, Bone element; conditions: in vivo, 1 h; procedure, shortened: as §2
[9] = Ratio of drug uptake from ICR mouse brain to blood after 60 mins; assay type: ADME, tissue-based; conditions: brain and blood
Stomach [10] = assay: Biodistribution in ICR mouse stomach assessed per organ at 370 kBq, iv after 60 mins by gamma-counting analysis; assay type: ADME, organism-based; conditions: in vivo, 1 h; procedure, shortened: as §3
Kidney [11] = assay: Biodistribution in ICR mouse kidney at 370 kBq, iv after 60 mins by gamma-counting analysis; assay type: ADME, organism-based; conditions: in vivo, 1 h; procedure, shortened: as §2
Spleen [12] = assay: Biodistribution in ICR mouse spleen at 370 kBq, iv after 60 mins by gamma-counting analysis; assay type: ADME, organism-based; conditions: in vivo, 1 h; procedure, shortened: as §3
Liver [13] = assay: Biodistribution in ICR mouse liver at 370 kBq, iv after 60 mins by gamma-counting analysis; assay type: ADME, organism-based; conditions: in vivo, 1 h; procedure, shortened: as §2
Bone [14] = assay: Biodistribution in ICR mouse bone at 370 kBq, iv after 30 mins by gamma-counting analysis; assay type: ADME, organism-based, Bone element; conditions: in vivo, 0.5 h; procedure, shortened: as §2
Intestine [15] = assay: Biodistribution in ICR mouse intestine assessed per organ at 370 kBq, iv after 30 mins by gamma-counting analysis; assay type: ADME, organism-based; conditions: in vivo, 0.5 h
Procedure, shortened: (§4)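 Male ICR mice (n = 5) got 370 kBq iv in 0.1 mL saline and were decapitated at 2, 30, 60 or 120 min. Whole intestine was γ-counted and expressed as percent injected dose per organ, decay-corrected, mean ± SD.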

Kidney [16] = assay: Biodistribution in ICR mouse kidney at 370 kBq, iv after 30 mins by gamma-counting analysis; assay type: ADME, organism-based; conditions: in vivo, 0.5 h; procedure, shortened: as §2
Spleen [17] = assay: Biodistribution in ICR mouse spleen at 370 kBq, iv after 30 mins by gamma-counting analysis; assay type: ADME, organism-based; conditions: in vivo, 0.5 h; procedure, shortened: as §3
Brain [18] = assay: Biodistribution in ICR mouse brain at 370 kBq, iv after 30 mins by gamma-counting analysis; assay type: ADME, organism-based; conditions: in vivo, 0.5 h; procedure, shortened: as §2
Heart [19] = assay: Biodistribution in ICR mouse heart at 370 kBq, iv after 30 mins by gamma-counting analysis; assay type: ADME, organism-based; conditions: in vivo, 0.5 h; procedure, shortened: as §2
[20] = Ratio of drug uptake from ICR mouse brain to blood after 2 mins; assay type: ADME, tissue-based; conditions: brain and blood
Muscle tissue [21] = assay: Biodistribution in ICR mouse muscle at 370 kBq, iv after 2 mins by gamma-counting analysis; assay type: ADME, organism-based; conditions: in vivo; procedure, shortened: as §3
Intestine [22] = assay: Biodistribution in ICR mouse intestine assessed per organ at 370 kBq, iv after 2 mins by gamma-counting analysis; assay type: ADME, organism-based; conditions: in vivo; procedure, shortened: as §4
Stomach [23] = assay: Biodistribution in ICR mouse stomach assessed per organ at 370 kBq, iv after 2 mins by gamma-counting analysis; assay type: ADME, organism-based; conditions: in vivo; procedure, shortened: as §3
Lung = assay: Biodistribution in ICR mouse lung at 370 kBq, iv after 2 mins by gamma-counting analysis; assay type: ADME, organism-based; conditions: in vivo; procedure, shortened: as §2
Kidney [24] = assay: Biodistribution in ICR mouse kidney at 370 kBq, iv after 2 mins by gamma-counting analysis; assay type: ADME, organism-based; conditions: in vivo; procedure, shortened: as §2
Spleen [25] = assay: Biodistribution in ICR mouse spleen at 370 kBq, iv after 2 mins by gamma-counting analysis; assay type: ADME, organism-based; conditions: in vivo; procedure, shortened: as §3
Heart [26] = assay: Biodistribution in ICR mouse heart at 370 kBq, iv after 2 mins by gamma-counting analysis; assay type: ADME, organism-based; conditions: in vivo; procedure, shortened: as §2
Liver [27] = assay: Biodistribution in ICR mouse liver at 370 kBq, iv after 2 mins by gamma-counting analysis; assay type: ADME, organism-based; conditions: in vivo; procedure, shortened: as §2
Brain [28] = assay: Biodistribution in ICR mouse brain at 370 kBq, iv after 2 mins by gamma-counting analysis; assay type: ADME, organism-based; conditions: in vivo; procedure, shortened: as §2
Blood [29] = assay: Biodistribution in ICR mouse blood at 370 kBq, iv after 2 mins by gamma-counting analysis; assay type: ADME, organism-based; conditions: in vivo; procedure, shortened: as §2
[30] = Lipophilicity, log D of the compound at pH 7.4 by shake flask method; assay type: physicochemical; conditions: buffer
Procedure, shortened: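 Shake flask: radiotracer (370 kBq) in 3 mL 1-octanol plus 3 mL 0.05 M sodium phosphate buffer pH 7.4, vortexed 3 min at room temperature, then centrifuged. Both phases were gamma-counted and log D = log(cpm/mL octanol ÷ cpm/mL buffer). The octanol layer was repartitioned until values were consistent. Triplicate, repeated three times.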

Intestine [31] = assay: Biodistribution in ICR mouse intestine assessed per organ at 370 kBq, iv after 60 mins by gamma-counting analysis in presence of haloperidol relative to control; assay type: ADME, organism-based; conditions: in vivo, 1 h; procedure, shortened: as §1
Stomach [32] = assay: Biodistribution in ICR mouse stomach assessed per organ at 370 kBq, iv after 60 mins by gamma-counting analysis in presence of haloperidol relative to control; assay type: ADME, organism-based; conditions: in vivo, 1 h
Procedure, shortened: (§5)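 Male ICR mice, n = 5 per group, received saline (0.1 mL) or haloperidol (0.1 mL, 1.0 mg/kg) via tail vein 5 min before the radiotracer (370 kBq, 0.1 mL, iv). Killed by decapitation at 60 min. Tissues were excised, weighed and gamma-counted. Values are % ID/g (stomach as % ID/organ) and percent change versus saline controls, compared by two-tailed independent Student's t test, p ≤ 0.05.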

Kidney [33] = assay: Biodistribution in ICR mouse kidney at 370 kBq, iv after 60 mins by gamma-counting analysis in presence of haloperidol relative to control; assay type: ADME, organism-based; conditions: in vivo, 1 h; procedure, shortened: as §1
Spleen [34] = assay: Biodistribution in ICR mouse spleen at 370 kBq, iv after 60 mins by gamma-counting analysis in presence of haloperidol relative to control; assay type: ADME, organism-based; conditions: in vivo, 1 h; procedure, shortened: as §5
Heart [35] = assay: Biodistribution in ICR mouse heart at 370 kBq, iv after 60 mins by gamma-counting analysis in presence of haloperidol relative to control; assay type: ADME, organism-based; conditions: in vivo, 1 h; procedure, shortened: as §1
Brain [36] = assay: Biodistribution in ICR mouse brain at 370 kBq, iv after 60 mins by gamma-counting analysis in presence of haloperidol relative to control; assay type: ADME, organism-based; conditions: in vivo, 1 h; procedure, shortened: as §1

Drug uptake (Blood [1]) [%] | Drug uptake (Bone [2]) [% ID/g] | Drug uptake (Muscle tissue [3]) [% ID/g] | Drug uptake (Stomach [4]) [%ID] | Drug uptake (Spleen [5]) [% ID/g] | Drug uptake (Heart [6]) [% ID/g] | Drug uptake (Blood [7]) [% ID/g] | Drug uptake (Bone [8]) [% ID/g] | Kp at 1 h [9] | Drug uptake (Stomach [10]) [%ID] | Drug uptake (Kidney [11]) [% ID/g] | Drug uptake (Spleen [12]) [% ID/g] | Drug uptake (Liver [13]) [% ID/g] | Drug uptake (Bone [14]) [% ID/g] | Drug uptake (Intestine [15]) [%ID] | Drug uptake (Kidney [16]) [% ID/g] | Drug uptake (Spleen [17]) [% ID/g] | Drug uptake (Brain [18]) [% ID/g] | Drug uptake (Heart [19]) [% ID/g] | Kp at 2 min [20] | SMILES | also measured
17 | 5.28 | 2.62 | 2.03 | 3.91 | 3.25 | 3.52 | 4.51 | 1.4 | 1.45 | 4.37 | 5.43 | 6.32 | 4.1 | 6.72 | 5.09 | 7.64 | 5.2 | 2.95 | 2.9 | [18F]CCOCCOCCOc1ccc(CN2CCC3(CC2)OCc2ccccc23)cc1 | Drug uptake (Muscle tissue [21]): 3.22 % ID/g; Drug uptake (Intestine [22]): 6.21 %ID; Drug uptake (Stomach [23]): 2.19 %ID; Drug uptake (Lung): 20.68 % ID/g; Drug uptake (Kidney [24]): 16.45 % ID/g; Drug uptake (Spleen [25]): 5.35 % ID/g; Drug uptake (Heart [26]): 7.69 % ID/g; Drug uptake (Liver [27]): 5.83 % ID/g; Drug uptake (Brain [28]): 5.79 % ID/g; Drug uptake (Blood [29]): 1.97 % ID/g; logD [30]: 1.9; Drug uptake (Intestine [31]): 30%; Drug uptake (Stomach [32]): 28%; Drug uptake (Kidney [33]): 11%; Drug uptake (Spleen [34]): -32%; Drug uptake (Heart [35]): 17%; Drug uptake (Brain [36]): -16%
352 | 6.13 | 4.01 | 0.89 | 9.09 | 8.54 | 1.2 | 4.27 | 11.4 | 0.9 | 10.87 | 8.52 | 13.87 | 3.3 | 8.02 | 13.16 | 8.2 | 9.32 | 14.39 | 4.7 | [18F]CCOc1ccc(CN2CCC3(CC2)OCc2ccccc23)cc1 | Drug uptake (Muscle tissue [21]): 5.45 % ID/g; Drug uptake (Intestine [22]): 6.62 %ID; Drug uptake (Stomach [23]): 1.45 %ID; Drug uptake (Lung): 47.91 % ID/g; Drug uptake (Kidney [24]): 18.76 % ID/g; Drug uptake (Spleen [25]): 4.84 % ID/g; Drug uptake (Heart [26]): 21.71 % ID/g; Drug uptake (Liver [27]): 8.46 % ID/g; Drug uptake (Brain [28]): 8.07 % ID/g; Drug uptake (Blood [29]): 1.71 % ID/g; logD [30]: 2.41; Drug uptake (Intestine [31]): -7%; Drug uptake (Stomach [32]): 208%; Drug uptake (Kidney [33]): -47%; Drug uptake (Spleen [34]): 5%; Drug uptake (Heart [35]): -61%; Drug uptake (Brain [36]): -58%
